Only some compounds are listed: those with a hit (about 3.1% of all), similar ones and a draw of the others.
F508del corr – correctors of CFTR F508del function in bronchial epithelial cells. actives 0.36% (n = 350,000). AID 720511. CFBE cells, YFP halide quenching; stimulated with forskolin plus potentiator P3; % fluorescence drop versus neutral controls. activity (quench increase), % at 7.58 µM;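 active means mean added fluorescence quench of at least 8% versus neutral control, with both replicates also reaching 8%; inconclusive means only one of the mean or replicate conditions met; inactive means mean below 8% and not both replicates reaching 8%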;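 further: cells transiently co-express mutant CFTR-F508del with the halide-sensitive YFP; corrector assay measuring rescue of mutant channel to the surface after 24 h compound exposure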
GSIS activator – GLuc luminescence reporter in INS-1E cells, primary screen for activators of glucose-dependent secretion of insulin; activation, % at 16.6 µM; INS-1E GLuc reporter insulin secretion, 2-3 h; AID 743287; actives 0.61% (n = 370,000);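 active means lowest replicate activation of at least 40%, so every replicate reaches that level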;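 further: 0% = median of neutral control wells and 100% = median of IBMX positive control wells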
miR-122 sensor – inhibitors of miR-122 in Huh7 cells; actives 0.3% (n = 340,000); Huh7 miR-122 Renilla luciferase sensor, 48 h; neutral wells = 0, positive control = 100; activation (reporter increase), % at 12.5 µM;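 active means mean replicate activation score at least 90 and every replicate individually at or above 90; inconclusive means only one of the two criteria met; inactive means neither criterion met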;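 further: higher luciferase means less miR-122 activity so hits act as miR-122 inhibitors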
Env fusion inh – HIV envelope-mediated fusion inhibition. HeLa-JRFL Env/CEM21 cell fusion, luciferase. inhibition, % at 12.3 µM. actives 1.1% (n = 360,000). AID 651610;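 active means mean replicate inhibition score of at least 50 and every replicate individually at or above 50; inconclusive means only one of the two criteria met; inactive means mean below 50 and not all replicates reaching 50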;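 further: 0% = plate neutral controls and 100% = maraviroc near 300 nM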
Ecoli rRNA inh – selective bacterial rRNA inhibition in E. coli | E. coli WT GFP vs humanized-ribosome RFP mutants, fluorescence, 24 h; active compounds read low; DMSO median 0, no signal -100 | actives 1.6% (n = 350,000) | GFP signal change (wild-type ribosome), % (no concentration beside the values);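 active means significant combined selectivity score with lowered wild-type GFP, culture density cut under 30%, mutant RFP and density less affected; inactive means any of these conditions unmet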
Cneo AK release – causes C. neoformans cell lysis | AID 651654 | adenylate kinase release luminescence, 4 h; normalised: neutral wells 0, clomiphene wells 100 | actives 0.2% (n = 360,000) | lysis activity, % at 15 µM;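 active means mean lysis activity across replicates of at least 80%, whatever share of replicates individually reach that level; inactive means mean lysis activity below 80%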
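Material – log-phase Cryptococcus neoformans yeast cells · Input – 5 × 10^6 yeast cells/mL · Medium – fresh YPD growth medium · Doses – single compound concentration per well · Timing – static 4 h at 37 °C with compound, 1 h detection · Detection – adenylate kinase release luminescence · Read-out – signal increase indicating cell lysis · Control set – Clomiphene as positive lysis control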
Starred values were filed as active, the others as inactive; ? = inconclusive; . = no result given; [ ] = another dose, or the depositor's remark.

SMILES | F508del corr | GSIS activator | miR-122 sensor | Env fusion inh | Ecoli rRNA inh | Cneo AK release
Cc1c(NC(=S)N/N=C/c2cc([N+](=O)[O-])ccc2O)c(=O)n(-c2ccccc2)n1C | -1 | -20 | -2 | 29 | -22* | 1
NC(=O)NC(c1ccc(Cl)cc1)c1ccccc1Cl (stereo not given) | -5 | -24 | . | 5 | -35* | .
COCCNc1nc(NC(C)C)nc2ccsc12 | 3 | 82* | -6 | 2 | 14 | -1
COCC(=O)Nc1ccc2c(c1)C(=O)N(C)C[C@H](OC)[C@@H](C)CN(CC1CC1)[C@H](C)CO2 | 1 | -7 | . | . | 1 | 2
Nc1nc(=S)ss1 | -6 | -13 | . | 18 | -13* | 0
C[C@@H]1CN([C@H](C)CO)C(=O)c2cc(NC(=O)Cc3ccccc3)ccc2O[C@@H]1CN(C)S(C)(=O)=O | 8.0* | 9 | 3[16.7 µM] | 1[16.7 µM] | 1 | -40
O=[N+]([O-])c1ccc2c(c1)CO[C@@]21O[C@H](CCO)C[C@H](O)[C@H]1O | -3 | 3 | -3 | 60* | 17 | 2
O=C(Nc1ccc(CN2CCOCC2)cc1)c1ccc(-c2cccc(Cl)c2)o1 | . | . | -5 | 77* | . | 12
O=C(NCC1CC1)[C@@H]1[C@@H](CO)[C@@H]2Cn3c(ccc(-c4ccc(F)cc4)c3=O)[C@H]1N2 | 0 | 40 | 8[16.7 µM] | . | -3 | 50
O=C(CSc1nnc(Cc2ccccc2)n1Cc1ccco1)NC12CC3CC(CC(C3)C1)C2 | . | . | 10 | 58* | . | -6
COc1ccc(Cl)cc1NC(=O)C(C)NC(c1ccccc1)c1ccccc1 (stereo not given) | . | -7 | 1 | 59* | . | .
COc1ccc(-c2oc3c(c2C(=O)OCCO)C(OCCO)CCC3)cc1 (stereo not given) | -2 | -7 | . | 11 | 9 | .
O=C(Nc1ccn(-c2ccccc2)n1)c1ccc(Cl)cc1 | . | -27 | . | 2 | . | .
O=C(COn1nnc2ccc(C(F)(F)F)cc21)Nc1c(Cl)cccc1Cl | 1 | -4 | . | -75 | -25* | .
Cc1ccccc1N1C(=O)CC(Sc2nnc(-c3ccccc3)o2)C1=O (stereo not given) | . | . | . | . | . | -4
CCCNC(=O)Nc1ccc2c(c1)C(=O)N(C)C[C@@H](OC)[C@H](C)CN(C(=O)C1CCOCC1)[C@@H](C)CO2 | 0 | 14 | . | . | 2 | -1
O=C(Nc1ccc(Cl)c(Cl)c1)N[C@H]1CC[C@H](CCn2cc(C3CCCC3)nn2)O[C@H]1CO | 3 | -5 | . | . | -60 | .
CC(C)NC(=O)N(C)C[C@@H]1OCCCC[C@H](C)Oc2ccc(NC(=O)Cc3ccccc3)cc2C(=O)N([C@H](C)CO)C[C@H]1C | 3 | -8 | -7[16.7 µM] | 13[16.7 µM] | 8 | 101*
COc1ccc(Cl)c2sc(N3CCN(C(=O)c4ccco4)CC3)nc12 | 6 | 18 | 7 | 13 | -6 | .
C[C@@H]1CN([C@@H](C)CO)C(=O)c2cc(NC(=O)c3ccncc3)ccc2O[C@@H]1CN(C)S(=O)(=O)c1ccc(Cl)cc1 | -1 | -4 | 51[16.7 µM] | . | 1 | 1
O=C(Cn1cc(C(=O)c2ccco2)c2ccccc21)Nc1ccccc1F | 2 | -33 | . | -13 | -22* | .
CC(C)NC(=O)Nc1ccc2c(c1)C(=O)N([C@H](C)CO)C[C@@H](C)[C@@H](CN(C)CC1CCCCC1)OCCCC[C@H](C)O2 | -2 | 32 | 6[16.7 µM] | -19[16.7 µM] | 4 | 12
CCn1ncc2c1C(=O)NC1c3ccccc3C(=O)N21 (stereo not given) | . | 51* | -2 | -11 | . | 0
COc1cc(/C=N/n2cnnc2)ccc1OS(=O)(=O)c1ccccc1[N+](=O)[O-] | 1 | . | . | . | -19* | 0
CC(=O)N(C)C[C@@H]1Oc2ncc(C#Cc3cccc(F)c3)cc2C(=O)N([C@@H](C)CO)C[C@@H]1C | 1 | -3 | 7[16.7 µM] | 13[16.7 µM] | 4 | 0
SMILES | F508del corr | GSIS activator | miR-122 sensor | Env fusion inh | Ecoli rRNA inh | Cneo AK release
CCc1nc(N)nc2c1C(=O)CC(C)(C)C2 | 2 | 70* | . | . | 6 | 0
COc1ccc(-c2ccc3c(c2)O[C@@H](CN(C)Cc2cccnc2)[C@@H](C)CN([C@H](C)CO)S3(=O)=O)cc1 | -2 | -12 | . | -6[16.7 µM] | -5 | -1
COc1cccc(NC(=O)N2C[C@@H](O)COC[C@H]3O[C@H](CC(=O)NC4CCCC4)CC[C@@H]32)c1 | 0 | 10 | 5[16.7 µM] | . | -4 | 1
CCN(CC)S(=O)(=O)c1cccc(C(=O)Nc2nc3cc4c(cc3s2)OCCO4)c1 | . | 4 | -2 | 62* | -8 | -2
CC(C)CC#Cc1ccc([C@H]2[C@H]3CN(C(=O)NC4CCCC4)CCCCN3[C@H]2CO)cc1 | 5 | -28 | -1[16.7 µM] | . | -49 | 0
COc1cccc(NC(=O)CN(c2ccccc2OC)S(=O)(=O)c2cccs2)c1 | 2 | -19 | -3 | 64* | -12 | 0
CCc1ccc(C(=O)COC(=O)C(Cc2ccccc2)NC(=O)C2CCC(C)CC2)cc1 (stereo not given) | . | 48* | -10 | -110 | . | 16
Cc1noc(C)c1S(=O)(=O)Nc1ccc2c(c1)CC(=O)N([C@H](C)CO)C[C@@H](C)[C@@H](CN(C)Cc1ccc3c(c1)OCO3)O2 | -6 | 7 | -2[16.7 µM] | 8[16.7 µM] | -3 | 2
COc1cccc(S(=O)(=O)N2C[C@@H]3N[C@H](C2)C3c2ccc(-c3ccccc3OC)cc2)c1 (stereo not given in full) | -5 | -25 | . | . | 3 | .
O=C(NCCCn1ccnc1)Nc1ccc(Cl)cc1 | . | . | -7 | 43 | . | .
COCC#Cc1ccc2c(c1)O[C@H](CN(C)S(=O)(=O)c1ccc(OC)cc1)[C@@H](C)CN([C@@H](C)CO)S2(=O)=O | -3 | -31 | -3[16.7 µM] | . | -1 | .
Cc1ccc2oc(-c3cccc(NC(=O)Cc4cccs4)c3)nc2c1 | . | 65* | -3 | -73 | . | 1
COc1ccc(-c2ccc([C@@H]3[C@H]4CN(Cc5ccc(F)cc5)CC(=O)N4[C@H]3CO)cc2)cc1 | -2 | -24 | . | . | 0 | .
